Assay results published in ChEMBL document CHEMBL1131316, “Potent antagonists of somatostatin: synthesis and biology” (J Med Chem, 1998).
Positions of bridges follow the written chain, without caps; N, C: chain ends. Non-standard residues stand in square brackets, D forms with d. Residues, ends and D or L forms follow the SMILES beside them. 2Nal = N[C@@H](Cc1ccc2ccccc2c1)C(=O)O; 3Pal = N[C@@H](Cc1cccnc1)C(=O)O

What was measured:
[1] = biological target: Somatostatin receptor type 4 (Homo sapiens, UniProt P31391); experiment: Binding affinity towards cloned human somatostatin 4 (hsst) receptor
[2] = biological target: Somatostatin receptor type 1 (Homo sapiens, UniProt P30872); experiment: Binding affinity towards cloned human somatostatin 1 (hsst) receptor
How it was run: (§1)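 Membranes from CHO-K1 cells stably transfected with the human receptor subtype (calcium phosphate transfection, G418 selection), homogenised and washed in Tris-HCl. Separated by filtration on PEI-soaked GF/C filters; nonspecific binding with 1.0 µM SRIF.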

[3] = biological target: Somatostatin receptor type 2 (Homo sapiens, UniProt P30874); experiment: Binding affinity towards cloned human somatostatin 2 (hsst) receptor; how it was run: as §1
Somatostatin receptor = experiment: Compound was tested for in vitro SRIF inhibition of GH release in rats; format: functional
How it was run: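 Adult male rat anterior pituitary cells, dispersed with trypsin/DNase, cultured 4-5 days. Then 3 h at 37 °C in medium 199 with 1% BSA, GHRH(1-29)NH2 1 nM and SRIF 1 nM, with analogue at six doses (up to 10 µM, some to 100 µM), triplicate wells. GH in medium measured by double-antibody RIA. Antagonist IC50 taken from n separate dose-response curves.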

[4] = biological target: Somatostatin receptor type 3 (Homo sapiens, UniProt P32745); experiment: Binding affinity towards cloned human somatostatin 3 (hsst) receptor; how it was run: as §1
[5] = biological target: Somatostatin receptor type 5 (Homo sapiens, UniProt P35346); experiment: Binding affinity towards cloned human somatostatin 5 (hsst) receptor; how it was run: as §1
Chain of Somatostatin receptor type 5 (P35346 whole entry): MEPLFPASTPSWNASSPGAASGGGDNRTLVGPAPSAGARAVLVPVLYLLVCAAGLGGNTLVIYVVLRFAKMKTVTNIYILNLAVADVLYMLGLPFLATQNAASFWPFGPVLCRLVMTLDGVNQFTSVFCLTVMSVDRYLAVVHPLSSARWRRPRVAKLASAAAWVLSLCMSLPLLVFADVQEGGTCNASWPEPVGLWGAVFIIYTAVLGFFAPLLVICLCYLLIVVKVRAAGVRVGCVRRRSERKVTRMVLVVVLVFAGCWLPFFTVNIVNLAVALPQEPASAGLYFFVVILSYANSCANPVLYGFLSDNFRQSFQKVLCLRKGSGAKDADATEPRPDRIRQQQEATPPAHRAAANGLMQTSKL

Chain of Somatostatin receptor type 3 (P32745 whole entry): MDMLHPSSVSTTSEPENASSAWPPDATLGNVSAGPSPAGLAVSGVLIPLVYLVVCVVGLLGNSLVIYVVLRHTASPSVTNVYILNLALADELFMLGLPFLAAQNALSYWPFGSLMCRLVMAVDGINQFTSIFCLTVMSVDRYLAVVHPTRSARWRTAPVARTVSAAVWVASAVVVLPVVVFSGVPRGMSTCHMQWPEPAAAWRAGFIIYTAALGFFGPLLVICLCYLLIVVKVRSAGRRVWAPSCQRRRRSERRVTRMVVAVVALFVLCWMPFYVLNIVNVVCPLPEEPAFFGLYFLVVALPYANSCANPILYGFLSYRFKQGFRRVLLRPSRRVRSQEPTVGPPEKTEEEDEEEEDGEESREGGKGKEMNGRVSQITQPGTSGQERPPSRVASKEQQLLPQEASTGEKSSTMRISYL
Chain of Somatostatin receptor type 2 (P30874 whole entry): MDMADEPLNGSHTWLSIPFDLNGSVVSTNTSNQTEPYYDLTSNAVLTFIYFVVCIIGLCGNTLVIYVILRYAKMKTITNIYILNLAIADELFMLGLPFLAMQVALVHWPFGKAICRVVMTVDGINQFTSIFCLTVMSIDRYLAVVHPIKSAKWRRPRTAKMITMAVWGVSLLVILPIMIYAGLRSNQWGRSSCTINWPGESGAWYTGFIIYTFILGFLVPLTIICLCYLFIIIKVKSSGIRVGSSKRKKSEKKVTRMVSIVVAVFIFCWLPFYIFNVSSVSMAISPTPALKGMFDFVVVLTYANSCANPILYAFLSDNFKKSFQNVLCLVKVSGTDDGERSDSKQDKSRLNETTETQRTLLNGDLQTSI
Chain of Somatostatin receptor type 1 (P30872 whole entry): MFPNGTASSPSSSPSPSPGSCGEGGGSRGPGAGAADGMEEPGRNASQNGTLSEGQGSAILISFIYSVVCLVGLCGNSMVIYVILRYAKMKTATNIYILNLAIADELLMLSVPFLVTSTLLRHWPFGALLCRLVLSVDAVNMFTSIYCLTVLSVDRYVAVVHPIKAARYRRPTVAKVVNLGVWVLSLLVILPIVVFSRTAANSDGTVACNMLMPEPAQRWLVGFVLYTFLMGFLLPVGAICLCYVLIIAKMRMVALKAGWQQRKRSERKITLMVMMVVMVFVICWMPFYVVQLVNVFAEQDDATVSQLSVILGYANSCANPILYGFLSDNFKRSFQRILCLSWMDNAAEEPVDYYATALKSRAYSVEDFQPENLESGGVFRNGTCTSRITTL
Chain of Somatostatin receptor type 4 (P31391 whole entry): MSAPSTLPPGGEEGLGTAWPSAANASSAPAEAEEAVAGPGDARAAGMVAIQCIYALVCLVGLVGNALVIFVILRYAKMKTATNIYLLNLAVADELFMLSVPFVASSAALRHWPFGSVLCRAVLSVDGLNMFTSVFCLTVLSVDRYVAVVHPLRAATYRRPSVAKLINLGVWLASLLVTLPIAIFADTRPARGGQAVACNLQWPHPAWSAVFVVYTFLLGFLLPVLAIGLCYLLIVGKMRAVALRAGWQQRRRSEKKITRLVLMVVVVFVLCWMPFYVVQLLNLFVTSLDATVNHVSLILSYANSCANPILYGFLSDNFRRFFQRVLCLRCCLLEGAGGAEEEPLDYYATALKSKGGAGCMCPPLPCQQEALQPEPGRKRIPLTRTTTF

IC50 [1] | IC50 [2] | Ki [3] | IC50 (Somatostatin receptor) | IC50 [4] | Ki [5] | Structure (SMILES)
605 nM | 1040 nM | 202 nM | 180000 nM |  |  | C[C@@H](O)[C@@H]1NC(=O)[C@H](CCCCN)NC(=O)[C@@H](Cc2c[nH]c3ccccc23)NC(=O)[C@H](Cc2ccc(O)cc2)NC(=O)[C@H](NC(=O)[C@H](N)Cc2ccc3ccccc3c2)CSSC[C@@H](C(=O)N[C@@H](Cc2ccc3ccccc3c2)C(N)=O)NC1=O
1000 nM | 1000 nM | 291 nM | 905 nM | 934 nM | 2360 nM | C[C@@H](O)[C@H](NC(=O)[C@@H]1CSSC[C@@H](NC(=O)[C@@H](N)Cc2ccccc2)C(=O)N[C@@H](Cc2cccnc2)C(=O)N[C@H](Cc2c[nH]c3ccccc23)C(=O)N[C@@H](CCCCN)C(=O)N[C@@H]([C@@H](C)O)C(=O)N1)C(N)=O
 |  |  | 64.8 nM |  |  | CC(C)[C@@H]1NC(=O)[C@H](CCCCN)NC(=O)[C@@H](Cc2c[nH]c3ccccc23)NC(=O)[C@H](Cc2ccc(O)cc2)NC(=O)[C@H](NC(=O)[C@@H](N)Cc2ccc(O)cc2)CSSC[C@@H](C(=O)N[C@H](Cc2ccc3ccccc3c2)C(N)=O)NC1=O
1000 nM | 1000 nM | 46.1 nM | 280 nM | 2280 nM | 1250 nM | CC(C)[C@@H]1NC(=O)[C@H](CCCCN)NC(=O)[C@@H](Cc2c[nH]c3ccccc23)NC(=O)[C@H](Cc2ccc(O)cc2)NC(=O)[C@H](NC(=O)[C@@H](N)Cc2ccc3ccccc3c2)CSSC[C@@H](C(=O)N[C@H](Cc2ccc3ccccc3c2)C(N)=O)NC1=O
 |  |  | 375 nM |  |  | CC(C)[C@@H]1NC(=O)[C@H](CCCCN)NC(=O)[C@@H](Cc2c[nH]c3ccccc23)NC(=O)[C@H](Cc2ccc(O)cc2)NC(=O)[C@H](NC(=O)[C@H](N)Cc2ccc3ccccc3c2)CSSC[C@H](C(=O)N[C@H](Cc2ccc3ccccc3c2)C(N)=O)NC1=O
1000 nM | 535 nM | 123 nM | 58 nM | 373 nM | 769 nM | CC(C)[C@@H]1NC(=O)[C@H](CCCCN)NC(=O)[C@@H](Cc2c[nH]c3ccccc23)NC(=O)[C@H](Cc2cccnc2)NC(=O)[C@H](NC(=O)[C@@H](N)Cc2ccccc2)CSSC[C@@H](C(=O)N[C@@H](Cc2ccc3ccccc3c2)C(N)=O)NC1=O (H-F[dC][3Pal][dW]KVC[2Nal]-NH2; disulfide 2-7)
943 nM | 1000 nM | 82.5 nM | 53 nM | 68 nM | 501 nM | CC(C)[C@@H]1NC(=O)[C@H](CCCCN)NC(=O)[C@@H](Cc2c[nH]c3ccccc23)NC(=O)[C@H](Cc2c[nH]cn2)NC(=O)[C@H](NC(=O)[C@@H](N)Cc2ccc3ccccc3c2)CSSC[C@@H](C(=O)N[C@@H](Cc2ccc3ccccc3c2)C(N)=O)NC1=O (H-[2Nal][dC]H[dW]KVC[2Nal]-NH2; disulfide 2-7)
 |  |  | 50 nM |  |  | CC(C)[C@@H]1NC(=O)[C@H](CCCCN)NC(=O)[C@@H](Cc2c[nH]c3ccccc23)NC(=O)[C@H](Cc2ccc(O)cc2)NC(=O)[C@H](NC(=O)[C@@H](N)Cc2ccc3ccccc3c2)CSSC[C@@H](C(=O)N[C@@H](Cc2ccc(O)cc2)C(N)=O)NC1=O (H-[2Nal][dC]Y[dW]KVCY-NH2; disulfide 2-7)

Structure (SMILES) | IC50 [1] | IC50 [2] | Ki [3] | IC50 (Somatostatin receptor) | IC50 [4] | Ki [5]
C[C@@H](O)[C@H](NC(=O)[C@@H]1CSSC[C@@H](NC(=O)[C@@H](N)Cc2ccc(O)cc2)C(=O)N[C@@H](Cc2cccnc2)C(=O)N[C@H](Cc2c[nH]c3ccccc23)C(=O)N[C@@H](CCCCN)C(=O)N[C@@H]([C@@H](C)O)C(=O)N1)C(N)=O | 1000 nM | 1000 nM | 1000 nM | 98650 nM | 1380 nM | 
CC(=O)N[C@@H](Cc1ccc2ccccc2c1)C(=O)N[C@@H]1CSSC[C@@H](C(=O)N[C@@H](Cc2ccc3ccccc3c2)C(N)=O)NC(=O)[C@H](C(C)C)NC(=O)[C@H](CCCCN)NC(=O)[C@@H](Cc2c[nH]c3ccccc23)NC(=O)[C@H](Cc2ccc(O)cc2)NC1=O (Ac-[2Nal][dC]Y[dW]KVC[2Nal]-NH2; disulfide 2-7) | 1000 nM | 1020 nM | 48.2 nM | 56.7 nM | 144 nM | 130 nM
